The list is not random: actives were taken first. Their share in the collection is about 4.5%.
CHOP UPR activ – apoptotic UPR (CHOP) activation. 330,000 compounds, 0.34% hits. activation, % at 10 µM. CHO-CHOP luciferase reporter, luminescence; percent of tunicamycin response over DMSO baseline;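 active means at 10 µM dose, activation of 40% or more, normalized to positive control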;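 further: 100% = tunicamycin at 10 µg/mL and 0% = DMSO alone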
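System: CHO CHOP reporter cells. Amount: 500 cells per well. Buffer or medium: F12 medium, 10% FBS. Compound dosing: one dose, 10 µM in 0.5% DMSO. Incubation: 6 h compound exposure at 37 °C after overnight seeding. Technique: Steady-Glo luciferase luminescence. Benchmarks: tunicamycin and DMSO controls.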
CHOP inhibitor – inhibitors of CHOP induction in ER stress response. 220,000 compounds, 3.8% hits. inhibition, % at 10 µM. CHO-K1 CHOP-promoter luciferase, tunicamycin-induced, 15-18 h;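 active means compounds that reduced the stress-induced luciferase reporter signal by more than about 70% of percent inhibition, limit read from the data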;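 further: 0% = tunicamycin plus vehicle and 100% = wells without tunicamycin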
p97 inhibitor – blocks human p97 ATPase activity | P55072 | recombinant p97 ATPase, Kinase-Glo ATP luminescence, 3 h | inhibition, % at 8 µM | 220,000 compounds, 0.42% hits | AID 1481; in the data active means inhibition above about 15%;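 further: 0% = DMSO vehicle and 100% = wells lacking enzyme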
Target sequence (P55072 whole entry, looked up): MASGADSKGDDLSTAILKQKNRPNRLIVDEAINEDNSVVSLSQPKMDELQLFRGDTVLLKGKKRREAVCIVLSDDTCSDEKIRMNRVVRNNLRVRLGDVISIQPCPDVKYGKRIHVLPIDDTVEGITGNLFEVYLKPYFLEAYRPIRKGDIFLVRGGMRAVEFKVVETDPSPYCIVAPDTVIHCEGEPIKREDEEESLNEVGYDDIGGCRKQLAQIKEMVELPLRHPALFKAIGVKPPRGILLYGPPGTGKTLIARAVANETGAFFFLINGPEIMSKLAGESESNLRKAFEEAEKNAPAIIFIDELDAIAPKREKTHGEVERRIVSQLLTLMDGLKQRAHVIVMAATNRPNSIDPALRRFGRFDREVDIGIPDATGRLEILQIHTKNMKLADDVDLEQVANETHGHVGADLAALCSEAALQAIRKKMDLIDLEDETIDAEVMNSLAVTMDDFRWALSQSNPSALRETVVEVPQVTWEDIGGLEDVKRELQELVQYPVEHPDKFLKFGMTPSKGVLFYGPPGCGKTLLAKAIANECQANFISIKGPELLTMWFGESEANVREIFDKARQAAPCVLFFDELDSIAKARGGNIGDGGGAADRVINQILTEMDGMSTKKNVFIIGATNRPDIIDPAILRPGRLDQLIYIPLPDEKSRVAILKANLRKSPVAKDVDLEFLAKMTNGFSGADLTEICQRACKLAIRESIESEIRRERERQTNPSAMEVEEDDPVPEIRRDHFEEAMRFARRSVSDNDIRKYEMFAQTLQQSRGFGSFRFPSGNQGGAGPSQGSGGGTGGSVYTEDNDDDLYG
NS3 helicase inh – inhibitors of Hepatitis C virus NS3 helicase | inhibition, % at 10.9 µM | 290,000 compounds, 0.56% hits | AID 1800 | NS3 helicase DNA unwinding, Cy5 molecular beacon fluorescence;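 active means inhibition above the mean of all tested compounds plus 3 SD, set per campaign, cut at about 35% in these data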;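 further: 0% = DMSO wells and 100% = thioflavine S control wells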
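Measured by: Cy5 fluorescence, 0 and 60 min reads / Assay system: NS3 helicase fragment of HCV / Control set: low DMSO, high thioflavine S at 110 µM / Times: 1 h reaction at 25 °C, ATP-initiated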
PfM18AAP inh-1 – blocks P. falciparum M18 aspartyl aminopeptidase; recombinant PfM18AAP, H-Glu-NHMec fluorogenic cleavage; 290,000 compounds, 1.2% hits; inhibition, % at 7.35 µM;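 active means inhibition above the campaign mean inhibition over all tested compounds plus 3 SD, cut at about 28% in these data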;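 further: 0% = plate median of test compound wells and 100% = 2 mM ZnCl2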
XBP1 UPR activ – activators of adaptive arm of unfolded protein response (XBP1). CHO-XBP1 luciferase reporter, IRE1-XBP1 UPR activation, luminescence; percent of tunicamycin response, DMSO as zero. activation, % at 20 µM. 330,000 compounds, 0.33% hits;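 active means versus positive control, 20 µM dose yields 30% or more activation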;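 further: 100% = tunicamycin at 10 µg/mL and 0% = DMSO only wells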
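Material: CHO-XBP1 cells stably carrying IRE1-XBP1-driven luciferase reporter | Medium: F12 with 10% serum | Compound dosing: 20 µM single concentration, DMSO 1% | Incubation: Overnight seeding at 37 °C, 6 h compound treatment at 37 °C | Detection: Steady-Glo luminescence read | Read-out basis: % activation of reporter signal versus tunicamycin and DMSO controls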
PfM18AAP inh-2 – confirmation of Plasmodium falciparum M18 aspartyl aminopeptidase inhibitors; shares compounds with PfM18AAP inh-1; recombinant PfM18AAP, H-Glu-NHMec fluorogenic cleavage; inhibition, % at 7.35 µM; 2,400 compounds, 28% hits; AID 2170;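 active means mean inhibition over replicate wells above the hit cutoff set for the earlier primary screen, cut at about 29% in these data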;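 further: 0% = median of test compound wells and 100% = 2 mM ZnCl2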
CTSL1 counter – Cathepsin L (human) inhibition, confirmation. shares compounds with PfM18AAP inh-1. purified cathepsin L1, Z-Leu-Arg-MCA fluorescence. inhibition, % at 5.96 µM. 2,400 tested, under 10 active. AID 2178;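 active means average inhibition across replicates above the hit cutoff set in the earlier primary screen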;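 further: 0% = median of test compound wells and 100% = Z-Phe-Ala-diazomethylketone 1 µM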
CHOP UPR conf – apoptotic UPR (CHOP) activation, confirmed; shares compounds with CHOP UPR activ; CHO-CHOP cells, CHOP-luciferase reporter luminescence; percent of tunicamycin response, DMSO as zero; activation, % at 10 µM; 1,000 compounds, 64% hits; AID 463112; in the data active means activation above about 33%;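 further: 0% = DMSO wells and 100% = tunicamycin 10 µg/mL wells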
XBP1 UPR conf – adaptive UPR (XBP1) activation, confirmed | CHO-XBP1 IRE1-XBP1 luciferase reporter, luminescence | 1,000 compounds, 63% hits | activation, % at 20 µM | shares compounds with XBP1 UPR activ | AID 485299;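 active means reporter signal at least 30% of the positive control's activation in two or more of four replicate wells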;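 further: plate controls were DMSO negative control for no effect and tunicamycin 10 µg/mL positive control for full effect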
Active calls of the source: *; . = no result given.

SMILES | CHOP UPR activ | CHOP inhibitor | p97 inhibitor | NS3 helicase inh | PfM18AAP inh-1 | XBP1 UPR activ | PfM18AAP inh-2 | CTSL1 counter | CHOP UPR conf | others
CCOC(=O)CN(C)Cc1cn(C)nc1-c1ccc(Oc2ccccc2)cc1 | 3 | . | . | -15 | -10 | -5 | . | . | .
CC(=O)c1ccc(S(=O)(=O)N2CCC3(CC2)CC(=O)c2ccccc2O3)cc1 | 2 | . | . | . | . | -4 | . | . | .
CCS(=O)(=O)c1cc([N+](=O)[O-])c(Sc2ccccc2NC(C)=O)s1 | 59* | -183 | 3 | -3 | 35* | 1 | -32 | 2 | 15
COc1ccccc1N1CCN(S(=O)(=O)CCNC(=O)c2ccc(Br)o2)CC1 | 0 | . | . | 1 | 3 | -4 | . | . | .
COC(=O)Cc1c(C)c2ccc(OCC(=O)NC3CCS(=O)(=O)C3)cc2oc1=O (centres undefined) | 1 | . | . | 2 | 1 | -2 | . | . | .
Nc1nnc(-c2ccco2)s1 | -1 | -20 | -5 | 5 | 0 | 1 | . | . | .
COc1ccc(C)cc1NC(=O)CN1C(=O)COc2ccc(S(=O)(=O)N3CCCCC3)cc21 | 1 | . | . | -9 | -1 | -1 | . | . | .
CN=c1scc(-c2ccco2)n1/N=C/c1ccc(O)c(O)c1 | 52* | 23 | 6 | 7 | 59* | -3 | 51* | 2 | 70*
Cc1ccccc1OCCC(=O)N1CCN(S(=O)(=O)c2ccc(Br)cc2)CC1 | -1 | . | . | . | . | 1 | . | . | .
O=[N+]([O-])c1ccc(-c2ccc(/C=N/n3cnnc3)o2)c(Br)c1 | -2 | . | . | 8 | 51* | -5 | -10 | 4 | .
O=C1C2C3C=CC(CC3)C2C(=O)N1/N=C/c1ccc(O)c(O)c1 (centres undefined) | 23 | 9 | 2 | 7 | 54* | 45* | 45* | -1 | . | XBP1 UPR conf=18
CCOC(=O)c1c(NC(C)=O)sc2c1CCC(C=O)=C2Sc1ccccc1 | 294* | -14 | 5 | 4 | 40* | 64* | -21 | 1 | 632* | XBP1 UPR conf=12
C=CCN=c1scc(C)n1/N=C/c1ccc(O)c(O)c1 | 302* | -103 | 2 | 20 | 57* | 19 | 40* | 9 | 208*
CCOc1ccc(-n2nnnc2SCC(=O)Nc2cccc(O)c2)cc1 | 0 | . | . | -4 | -12 | -3 | . | . | .
COc1ccc(-c2csc(NC(=O)c3c(C)noc3C)n2)cc1F | -1 | . | . | . | . | -2 | . | . | .
O=C(CSc1ccc2ccccc2c1)NCCc1ccc(O)c(O)c1 | 55* | -113 | 4 | 7 | 57* | 11 | 41* | 4 | 46*
O=C1c2ccccc2C(=O)N1/N=C/c1ccc(O)c(O)c1 | 54* | 70* | 2 | -20 | 57* | 72* | 68* | 5 | 18 | XBP1 UPR conf=37*
CCOc1ccc(/C=N/NC(=O)NC23CC4CC(CC(C4)C2)C3)cc1O | 2 | . | . | -3 | 6 | 7 | . | . | .
O=C(CCc1ccc(O)c(O)c1)N/N=C/c1ccc2c(c1)OCO2 | 49* | . | . | 11 | 79* | 34* | 50* | 4 | 9
O=C(/C=C1\NC2(CCCC2)Cc2ccccc21)C(=O)N/N=C/c1ccc(O)c(O)c1 | 124* | 54 | -2 | 15 | 64* | 92* | 37* | 2 | 68* | XBP1 UPR conf=80*
O=c1c2cn[nH]c2[nH]c(=S)n1-c1ccccc1F | 0 | 19 | 1 | 0 | 57* | 5 | -1 | -5 | .
NC(=O)C1(N2CCCCC2)CCN(C(=S)Nc2ccc(S(N)(=O)=O)cc2)CC1 | -2 | -5 | -7 | 8 | 33* | 1 | 11 | 5 | .
Cc1ccc(S(=O)(=O)N/N=C\c2ccc3c(c2)OCO3)c(C)c1 | 2 | . | . | -9 | -15 | -1 | . | . | .
Oc1ccc(/C=N/N2CCCCC2)cc1O | 179* | . | . | 21 | 66* | 5 | 32* | -2 | 38*
CN(C)c1ccc(-c2nnn(CC(=O)NCc3ccc4c(c3)OCO4)n2)cc1 | 0 | -20 | 3 | -10 | 14 | -1 | . | . | .
SMILES | CHOP UPR activ | CHOP inhibitor | p97 inhibitor | NS3 helicase inh | PfM18AAP inh-1 | XBP1 UPR activ | PfM18AAP inh-2 | CTSL1 counter | CHOP UPR conf | others
Cc1cccc(CS(=O)(=O)Cc2ccc(C(=O)NC(C)c3ccccc3)o2)c1 (centres undefined) | 1 | . | . | 0 | 0 | -1 | . | . | .
NC(=O)C1CCN(C(=O)C(=O)c2cn(CC(=O)N3CCCC3)c3ccccc23)CC1 | 0 | . | . | 7 | 43* | -4 | -41 | -3 | .
CCc1noc(C)c1C(=O)Nc1nnc(C(CC)CC)s1 | 2 | . | . | . | . | 0 | . | . | .
CN(c1ccc(O)cc1)c1nc(-c2cccs2)cs1 | 48* | 60 | 2 | 9 | 39* | 3 | -5 | 1 | 6
Cc1cc(NC(=O)c2ccc(C)s2)n(-c2nc3ccccc3[nH]2)n1 | 3 | -28 | 2 | 18 | -7 | 6 | . | . | .
CCNc1ccc(C(=O)OCC(=O)NC(=O)NCC(C)C)cc1[N+](=O)[O-] | 1 | 34 | 1 | 1 | 7 | -2 | . | . | .
Cc1nc2ccccc2c(C)c1CC(=O)OC(C)C(=O)NC1(C#N)CCCCC1 (centres undefined) | 0 | . | . | . | . | -1 | . | . | .
O=C(O)CC1CCC(=C(Cl)Cl)C1 (centres undefined) | 46* | 79* | 4 | 1 | 64* | -6 | -25 | 3 | 65*
Oc1ccccc1N=Cc1c(O)ccc2ccccc12 | -2 | 47 | 8 | 12 | 31* | 4 | -5 | 3 | .
O=c1c2ccccc2nc(COc2ccccc2)n1/N=C/c1ccc(O)c(O)c1 | 3 | -8 | 5 | 1 | 53* | 32* | 25 | 6 | . | XBP1 UPR conf=24
O=C(c1cc2ccccc2oc1=O)N(Cc1ccccc1)CC1CCCO1 (centres undefined) | -3 | 18 | -6 | -6 | 0 | 4 | . | . | .
CN(/N=C\c1ccc(O)c(O)c1)c1nc(-c2ccccc2)cc(-c2ccccc2)n1 | 112* | 103* | 3 | 8 | 50* | 66* | 24 | -3 | 93* | XBP1 UPR conf=98*
Cc1[nH]n(-c2ccccc2)c(=O)c1C(C[N+](=O)[O-])c1ccccc1Cl (centres undefined) | 2 | -8 | 6 | -1 | 17 | -2 | . | . | .

Source: PubChem (several laboratories)
